According to ChEMBL document CHEMBL1147901, “Anticancer, neuroprotective activities and computational studies of 2-amino-1,3,4-thiadiazole based compound” (Bioorg Med Chem, 2007):
Active and inactive are the calls of the source.

Legend:
Rattus norvegicus [1] = organism: Rattus norvegicus; assay: Neuroprotective activity against glutamate-induced neurotoxicity in rat cortical neurons; format: functional
Procedure, shortened: (§1)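 Cortical neurons from E18 Wistar rat fetuses, plated at 5 × 10^5 cells/mL on poly-L-lysine in B-27/Neurobasal medium and grown to 14 days. Insult was glutamate (500 µM) or serum deprivation (Neurobasal without B-27), alone or with 10 or 25 µM compound, for 48 h. MTT read-out as mean normalized OD ±SEM of 4–8 trials.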

TE-671 = assay: Antiproliferative activity against human TE671 cells at 10 uM after 96 hrs by MTT assay; format: functional, cell-based; settings: TE-671, 96 h
Procedure, shortened: (§2)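 MTT viability. Seeded per well at 0.5 × 10^4 (C6), 1 × 10^4 (TE671, A549) or 3 × 10^4 (HT-29, SK-N-AS). Next day exposed to serial dilutions (5–100 µM) in fresh medium with 10% FBS at 37 °C, 5% CO2 for 96 h. MTT (5 mg/mL) for 4 h, formazan dissolved overnight in 10% SDS/0.01 N HCl, A570. Threshold concentration giving antiproliferative effect recorded.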

C6 [2] = assay: Antiproliferative activity against rat glioma C6 cells assessed as decreased cell division after 48 hrs; format: functional, cell-based; settings: C6, 48 h
Procedure, shortened: (§3)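 BrdU ELISA. Cells seeded at 2 × 10^4 (A549) or 1 × 10^4 (C6) per well. Next day, fresh medium containing serial dilutions (5–50 µM) was added for 48 h. Cells were then labelled with 10 µM BrdU for 2 h, fixed/denatured 30 min, probed with peroxidase anti-BrdU and developed with TMB. Stopped with 1 M H2SO4, A450. Mean normalized OD ±SEM of 5–8 trials, linear regression.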

SK-N-AS = assay: Antiproliferative activity against human SK-N-AS cells at 25 uM after 96 hrs by MTT assay; format: functional, cell-based; procedure, shortened: as §2
A549 [3] = assay: Antiproliferative activity against human A549 cells at 10 uM after 96 hrs by MTT assay; format: functional, cell-based; settings: A549, 96 h; procedure, shortened: as §2
HT-29 = assay: Antiproliferative activity against human HT29 cells at 5 uM after 96 hrs by MTT assay; format: functional, cell-based; settings: HT-29, 96 h; procedure, shortened: as §2
Rattus norvegicus [4] = organism: Rattus norvegicus; assay: Neuroprotective activity against serum deprivation induced neurotoxicity in rat cortical neurons; format: functional; procedure, shortened: as §1
C6 [5] = assay: Antiproliferative activity against rat glioma C6 cells at 25 uM after 96 hrs by MTT assay; format: functional, cell-based; settings: C6, 96 h; procedure, shortened: as §2
C6 [6] = assay: Inhibition of rat glioma C6 cell migration at 5 uM after 24 hrs; format: functional, cell-based
Procedure, shortened: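 Scratch-wound assay. 1 × 10^6 C6 cells were plated per 4-cm dish. Next day the monolayer was scratched with a pipette tip and rinsed twice with PBS. Fresh medium alone or with 5 µM compound for 24 h, then May-Grünwald–Giemsa staining. Cells migrated into the wound were counted on micrographs as mean per field ±SEM over 50 wound areas from four micrographs; Student's t test.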

A549 [7] = assay: Antiproliferative activity against human A549 cells assessed as decreased cell division after 48 hrs; format: functional, cell-based; settings: A549, 48 h; procedure, shortened: as §3

IC50 (SK-N-AS): 54.7 µM
IC50 (A549 [3]): 22.8 µM
IC50 (HT-29): 33.1 µM
IC50 (A549 [7]): 13.7 µM
Compound: Oc1ccc(-c2nnc(Nc3ccc(F)cc3)s2)c(O)c1
Activity (Rattus norvegicus [1]): Dose-dependent effect
IC50 (TE-671): 26 µM
IC50 (C6 [2]): 23.5 µM
Activity (Rattus norvegicus [4]): Dose-dependent effect
IC50 (C6 [5]): 27.3 µM
Activity (C6 [6]): Active
